Source: ChEMBL document CHEMBL1122388, “beta 1-selective adrenoceptor antagonists. 2. 4-ether-linked phenoxypropanolamines” (J Med Chem, 1983)

How the values were obtained:
[1] = target: Adrenergic receptor beta (Rattus norvegicus) (UniProt P18090+P10608+P26255); assay: Beta agonistic activity as the dose required to increase heart rate by 30 beats/min in anesthetized rats upon intravenous administration; format: functional, organism-based
Summary of the method: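 Rats anesthetized with pentobarbitone sodium (75 mg/kg ip), reserpine-pretreated (5 mg/kg ip) 20-24 h earlier. Single doses of test compound given into tail vein, up to 20 animals depending on activity; blood pressure and heart rate recorded. ED30 (dose raising heart rate 30 beats/min) with 95% confidence limits from log dose-response linear regression.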

[2] = target: Beta-1 adrenergic receptor (Rattus norvegicus) (UniProt P18090); assay: Beta-1 adrenoceptor blocking activity as the dose required to inhibit 50% of tachycardia in anesthetized rats; format: functional
Beta-1 adrenergic receptor (Rattus norvegicus), sequence (P18090 whole entry, looked up): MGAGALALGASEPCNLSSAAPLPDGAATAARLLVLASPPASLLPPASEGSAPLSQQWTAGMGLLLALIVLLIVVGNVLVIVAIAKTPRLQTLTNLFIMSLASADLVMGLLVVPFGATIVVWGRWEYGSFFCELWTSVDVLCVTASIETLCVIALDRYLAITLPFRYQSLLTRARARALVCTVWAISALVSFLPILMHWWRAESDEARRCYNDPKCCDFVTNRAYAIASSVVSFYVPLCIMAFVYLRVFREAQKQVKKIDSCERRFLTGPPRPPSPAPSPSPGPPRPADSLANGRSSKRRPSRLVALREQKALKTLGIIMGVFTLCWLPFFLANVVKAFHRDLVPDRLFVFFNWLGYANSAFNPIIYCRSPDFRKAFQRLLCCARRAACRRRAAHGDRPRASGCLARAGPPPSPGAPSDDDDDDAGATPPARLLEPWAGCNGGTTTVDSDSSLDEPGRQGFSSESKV
Summary of the method: (§1)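 Isoprenaline (0.1 µg/kg) and test compound in saline given into right femoral vein; blood pressure from left carotid artery, heart rate by tachograph triggered from arterial pulse. Test compound injected 5 min after isoprenaline, cumulative doses up to, in most cases, 2 mg/kg. Six rats per compound; ED50 with 95% confidence limits from log dose-response linear regression.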

[3] = target: Beta-2 adrenergic receptor (Rattus norvegicus) (UniProt P10608); assay: Beta-2 adrenergic receptor antagonist activity as the dose required to inhibit 50% of vasodepressor response in anesthetized rats
Beta-2 adrenergic receptor (Rattus norvegicus), sequence (P10608 whole entry, looked up): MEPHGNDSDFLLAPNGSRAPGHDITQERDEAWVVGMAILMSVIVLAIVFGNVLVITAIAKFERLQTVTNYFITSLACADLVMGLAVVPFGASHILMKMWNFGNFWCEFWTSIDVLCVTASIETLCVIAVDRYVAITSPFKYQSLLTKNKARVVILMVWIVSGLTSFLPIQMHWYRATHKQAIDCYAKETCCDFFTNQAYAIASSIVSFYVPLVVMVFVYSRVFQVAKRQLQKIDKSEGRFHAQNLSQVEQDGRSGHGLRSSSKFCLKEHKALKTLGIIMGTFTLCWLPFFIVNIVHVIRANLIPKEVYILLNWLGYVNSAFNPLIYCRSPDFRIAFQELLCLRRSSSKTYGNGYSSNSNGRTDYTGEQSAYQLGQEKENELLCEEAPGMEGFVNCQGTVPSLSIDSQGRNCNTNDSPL

[4] = target: Beta-1 adrenergic receptor (Rattus norvegicus) (UniProt P18090); assay: Compound was tested for beta-1 adrenergic receptor blocking activity as the dose required to inhibit 50% of tachycardia in anesthetized rats; format: functional; summary of the method: as §1

Work on `CC(C)(C)NCC(O)COc1ccc(OCCOCCc2ccc(F)cc2)cc1` (centres undefined) yielded an ED30 [1] of 0.024 mg/kg, an ED50 [2] of 0.002 mg/kg and an ED50 [3] greater than 2 mg/kg.

Compound `CC(=O)Nc1ccc(CCOCCOc2ccc(OCC(O)CNC(C)C)cc2)cc1` (centres undefined) has an ED30 [1] of 0.029 mg/kg, an ED50 [2] greater than 2 mg/kg and an ED50 [3] greater than 2 mg/kg.

Work on `CC(C)NCC(O)COc1ccc(OCCOCCOc2ccc(OCC(O)CNC(C)C)cc2)cc1` (centres undefined) yielded an ED30 [1] of 0.005 mg/kg, an ED50 [2] of 0.052 mg/kg and an ED50 [3] greater than 10 mg/kg.

`Cc1cc(OCCOCCc2ccccc2)ccc1OCC(O)CNC(C)C` (centres undefined) showed an ED30 [1] of 0.057 mg/kg, an ED50 [2] of 0.572 mg/kg and an ED50 [3] greater than 2 mg/kg.

Work on `CC(C)(C)NCC(O)COc1ccc(OCCOCCc2ccccc2)cc1` (centres undefined) yielded an ED30 [1] of 0.022 mg/kg, an ED50 [2] of 0.018 mg/kg and an ED50 [3] of 0.979 mg/kg.

With `CC(C)NCC(O)COc1ccc(CC(N)=O)cc1` (centres undefined) the ED30 [1] was greater than 1 mg/kg and the ED50 [2] was 0.091 mg/kg.

With `CC(C)NCC(O)COc1ccc(OCCOCCc2ccc(C#N)cc2)cc1` (centres undefined) the ED30 [1] was 0.032 mg/kg, the ED50 [2] was 0.654 mg/kg and the ED50 [3] was greater than 2 mg/kg.

Work on `CC(C)NCC(O)COc1ccc(OCCOCCc2ccc(F)cc2)c(F)c1` (centres undefined) yielded an ED30 [1] greater than 1 mg/kg, an ED50 [2] of 0.001 mg/kg and an ED50 [3] greater than 2 mg/kg.

`CC(C)NCC(O)COc1ccc(OCCOCCc2ccccc2)cc1` (centres undefined) gave an ED30 [1] of 0.02 mg/kg, an ED50 [2] of 0.015 mg/kg and an ED50 [3] greater than 50 mg/kg.

`CC(C)NCC(O)COc1ccc(OCCOCCc2ccc(Cl)cc2)cc1` (centres undefined) showed an ED30 [1] of 0.032 mg/kg, an ED50 [2] of 0.627 mg/kg and an ED50 [3] greater than 2 mg/kg.

`CC(C)NCC(O)COc1ccc(OCCOCCc2ccc(F)cc2)cc1F` (centres undefined) gave an ED30 [1] of 0.045 mg/kg, an ED50 [2] of 0.001 mg/kg and an ED50 [3] greater than 2 mg/kg.

In the case of `CC(C)NCC(O)COc1ccc(OCCOCCc2ccccc2)cc1Cl` (centres undefined), the ED30 [1] was 0.016 mg/kg, the ED50 [2] was 0.025 mg/kg and the ED50 [3] was 0.834 mg/kg.

`COCCc1ccc(OCC(O)CNC(C)C)cc1` (centres undefined) gave an ED30 [1] greater than 1 mg/kg and an ED50 [2] of 0.25 mg/kg.

`CC(C)NCC(O)COc1ccc(OCCOCCc2ccc(F)cc2)cc1` (centres undefined) showed an ED30 [1] of 0.037 mg/kg, an ED50 [2] of 0.003 mg/kg and an ED50 [3] greater than 2 mg/kg.

Compound `CC(C)NCC(O)COc1ccc(CCOCCOc2ccccc2)cc1` (centres undefined) has an ED50 [4] of 0.068 mg/kg, an ED30 [1] greater than 1 mg/kg and an ED50 [3] of 0.924 mg/kg.

Compound `COc1ccc(CCOCCOc2ccc(OCC(O)CNC(C)C)cc2)cc1` (centres undefined) has an ED30 [1] of 0.009 mg/kg, an ED50 [2] of 0.344 mg/kg and an ED50 [3] greater than 2 mg/kg.

For `CC(C)NCC(O)COc1ccc(CCOCCc2ccccc2)cc1` (centres undefined), the ED50 [4] was 0.163 mg/kg, the ED30 [1] was greater than 1 mg/kg and the ED50 [3] was greater than 2 mg/kg.

Work on `Cc1ccc(CCOCCOc2ccc(OCC(O)CNC(C)C)cc2)cc1` (centres undefined) yielded an ED30 [1] of 0.022 mg/kg, an ED50 [2] of 0.066 mg/kg and an ED50 [3] greater than 2 mg/kg.

Compound `CC(C)NCC(O)COc1ccc(OCCOCCOc2ccccc2)cc1` (centres undefined) has an ED30 [1] of 0.017 mg/kg, an ED50 [2] of 0.041 mg/kg and an ED50 [3] greater than 5 mg/kg.

Work on `CC(C)NC[C@H](O)COc1ccc(OCCOCCc2ccc(F)cc2)cc1` (stereo in doubt; 14a) yielded an ED30 [1] of 0.019 mg/kg, an ED50 [2] of 0.004 mg/kg and an ED50 [3] greater than 2 mg/kg.

`CSc1ccc(CCOCCOc2ccc(OCC(O)CNC(C)C)cc2)cc1` (centres undefined) gave an ED30 [1] of 0.042 mg/kg, an ED50 [2] of 0.174 mg/kg and an ED50 [3] greater than 2 mg/kg.

In the case of `CC(C)NC[C@H](O)COc1ccc(OCCOCCc2ccc(F)cc2)cc1` (stereo in doubt; 14b), the ED30 [1] was greater than 1 mg/kg, the ED50 [2] was greater than 2 mg/kg and the ED50 [3] was greater than 2 mg/kg.
